Compounds with a hit are over-represented: about 4.8% of the library has one in this group of screens.
ATG4B inh = ATG4B (human) cysteine protease inhibition. ATG4B cleavage of LC3-PLA2, NBD-HPC fluorescence, 1 h. AID 504462. inhibition, % at 8.33 µM. Q9Y4P1. 340,000 tested, 0.51% active; in the data active = inhibition above about 40%
ALR H2O2 inh = inhibitors of human sulfhydryl oxidase ALR; P55789; purified ALR, DTT oxidation, H2O2 HRP-luminol luminescence; inhibition, % (concentration not given with the values); 290,000 tested, 3.8% active;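 active = mean replicate inhibition above about 79%, with every replicate also reaching it, limit read from the data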
Target sequence (P55789 whole entry, looked up): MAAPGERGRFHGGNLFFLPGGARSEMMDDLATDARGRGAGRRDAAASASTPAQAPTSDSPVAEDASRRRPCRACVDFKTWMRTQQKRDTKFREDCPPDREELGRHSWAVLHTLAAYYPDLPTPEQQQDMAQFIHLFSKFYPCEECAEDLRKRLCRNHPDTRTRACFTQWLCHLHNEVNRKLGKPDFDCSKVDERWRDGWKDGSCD
NALP1 yeast inh = NALP1 inhibition. S. cerevisiae NALP1/ASC/caspase-1 growth, X-gal OD620, 72 h. inhibition, % at 10 µM. 280,000 tested, 0.61% active. AID 2071; in the data active = inhibition mostly above about 24%, no sharp cut-off; inactive = mostly below about 32%
Calb FLC = C. albicans growth modulation with fluconazole. C. albicans CaCi-2 (fluconazole-resistant clinical isolate) + fluconazole, Alamar Blue growth, 48 h. growth inhibition, % (test concentration not listed). 300,000 tested, 0.57% active;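 active = growth inhibition above about 58% in most replicates, limit read from the data, passing the limit was not always enough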;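 also: all wells also contain fluconazole at 8 µg/ml as a sub-toxic cotreatment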
UCH37 DUB inh = inhibitors of human deubiquitinating enzyme UCH37. Q9Y5K5. purified proteasome/UCH37, Ub-AMC cleavage fluorescence. inhibition, % (concentration not given with the values). 330,000 tested, 0.33% active. AID 588478;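 active = mean inhibition over replicate wells above about 20%, limit read from the data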
Target sequence (Q9Y5K5 whole entry, looked up): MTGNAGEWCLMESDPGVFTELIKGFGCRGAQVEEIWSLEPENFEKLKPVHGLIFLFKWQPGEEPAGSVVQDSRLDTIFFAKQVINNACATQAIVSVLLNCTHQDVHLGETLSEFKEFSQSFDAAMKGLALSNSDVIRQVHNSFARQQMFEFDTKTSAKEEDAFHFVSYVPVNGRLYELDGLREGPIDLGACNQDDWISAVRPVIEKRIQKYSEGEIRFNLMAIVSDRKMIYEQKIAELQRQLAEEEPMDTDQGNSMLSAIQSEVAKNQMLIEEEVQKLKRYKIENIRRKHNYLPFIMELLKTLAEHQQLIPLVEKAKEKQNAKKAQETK
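Material: Human UCH37 enzyme supplied as purified proteasome complex | Schedule: 30 min compound-proteasome preincubation then 25 min substrate reaction, room temperature | Detection: AMC fluorescence from Ub-AMC cleavage, excitation 355 nm, emission 460 nm | Benchmarks: Wells without proteasome as full block, compound-free enzyme plus substrate as uninhibited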
NALP3 yeast inh = blocks the NALP3 inflammasome reconstituted in yeast; Yeast reconstituted NLRP3/ASC/caspase-1, beta-gal luminescence, 24 h; inhibition, % at 10 µM; 330,000 tested, 0.39% active;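 active = inhibition of 50% or more; inactive = inhibition below 50%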
A number is an active result; - = inactive; ? = inconclusive; . = no result shown.

SMILES	ATG4B inh	ALR H2O2 inh	NALP1 yeast inh	Calb FLC	UCH37 DUB inh	NALP3 yeast inh
Cc1cc(N/N=C/c2ccco2)c2ccccc2n1	-	77	-	-	.	-
Cc1ccc(N/C=C/C(=O)C(C)(C)C)c(O)c1	-	83	-	-	-	-
CC(C=NO)Cc1ccc2c(c1)OCO2 (centres undefined)	.	.	.	.	-	.
CCN(CC)S(=O)(=O)c1cccc(NC(=O)Nc2cccc(C(F)(F)F)c2)c1	-	-	36.7	-	-	-
COc1ccc(CS(=O)(=O)/C(Cl)=C(/Cl)C(=O)Nc2ccc(OC)nc2)cc1	-	97.9	-	-	-	-
COc1ccc(C=NNc2nc3ccccc3o2)cc1O	.	.	.	.	-	.
CCc1ccc(N=C2NC(=O)/C(=C/c3cc(OC)c(OC)c(OC)c3)S2)cc1	-	-	-	-	-	-
CC(C)NC(=O)CC1Nc2c3ccccc3nc(=S)n2C1=O (centres undefined)	-	88.2	-	-	-	-
Cc1cccc(N/C=C/C(=O)c2ccc(Cl)cc2)c1	-	-	-	-	-	-
O=C(CCN1C(=O)COc2ccccc21)NCCN1CCN(c2ccccc2F)CC1	-	.	31.7	-	-	-
CC(=O)Nc1cccc(NC(=O)CSc2ncc(-c3ccc(Cl)cc3)n2Cc2ccco2)c1	-	91.5	-	.	-	-
C[C@@H]1O[C@@H](OC[C@H]2O[C@@H](Oc3cc(O)c4c(=O)cc(-c5ccc(O)c(O)c5)oc4c3)[C@H](O)[C@@H](O)[C@@H]2O)[C@H](O)[C@H](O)[C@H]1O	-	98.9	.	.	-	-
C=C(C)CC1Nc2ccccc2NC1CC(=C)C (centres undefined)	-	99	-	-	-	-
O=C(c1cccs1)N1CCN(c2ccccc2)CC1	-	98	-	-	-	-
COc1ccccc1NS(=O)(=O)c1cccc(C(=O)NN=C(C)c2ccc3c(c2)OCCO3)c1	.	.	.	.	-	.
Cc1ccccc1NC(=S)NN=CC(C)c1ccccc1 (centres undefined)	.	.	.	.	-	.
NC1=NC[C@@H](Cc2ccc(O)cc2)N1CCc1cc(C(F)(F)F)cc(C(F)(F)F)c1	-	-	.	-	-	-
O=C(CCC1N=C2c3ccccc3N=C(SCc3cccc(Cl)c3)N2C1=O)NCc1ccco1 (centres undefined)	-	-	-	-	-	-
COC(=O)C(=O)/C=C(/O)c1ccc(C)cc1	.	.	.	.	-	.
CCN(Cc1ccccc1)c1ccc(C=NN=C(N)N)cc1	.	.	.	.	-	.
Cc1c(C(=O)OCC(=O)Nc2c(C)n(C)n(-c3ccccc3)c2=O)oc2ccccc12	-	99	-	-	-	-
CC(=O)N(/N=C1\Sc2ccccc2C1=O)c1ccc(C)cc1C	-	-	-	-	.	-
Cc1cccc(C)c1NC(=S)NN=Cc1c(Cl)cccc1Cl	.	.	.	.	-	.
Cc1ccc(-c2nc(CS(=O)(=O)CC(=O)NCCCN3CCN(C)CC3)c(C)o2)cc1	-	-	-	-	-	-
Cc1c(NC(=O)c2ccc(F)cc2)c(=O)n(-c2ccccc2)n1C	-	-	36	-	-	-
SMILES	ATG4B inh	ALR H2O2 inh	NALP1 yeast inh	Calb FLC	UCH37 DUB inh	NALP3 yeast inh
CN1CC(=O)N(CC(=O)NCCc2ccc(F)cc2)c2ccccc2C1=O	-	-	-	.	-	-
NS(=O)(=O)c1ccc(NC(=S)NCc2ccc3c(c2)OCO3)cc1	-	-	-	-	-	-
CCC(CC)NC(=O)CON=Cc1ccccc1OC(F)F	.	.	.	.	-	.
O=C(O)c1ccccc1NS(=O)(=O)c1ccc(NN=Cc2ccc(O)c(O)c2)c([N+](=O)[O-])c1	.	.	.	.	-	.
CN(CC(=O)Nc1cccc(F)c1)C(=O)CCc1nc2sc3c(c2c(=O)[nH]1)CCCC3	-	91	.	-	-	-
Oc1ccc(NCc2ccc(OCc3ccccc3)cc2)cc1	-	-	-	-	-	.
CC(C)c1ccc(/C=c2\sc3nc(-c4ccncc4)nn3c2=O)cc1	-	87	-	-	.	-
COc1ccccc1NC(=O)c1ccc(Br)o1	-	-	27.7	-	-	-
Nc1nnc(CC(=O)NN=Cc2cc([N+](=O)[O-])cc(Br)c2O)s1	.	.	.	.	-	.
CN(C)c1ccc(C=Nn2cnn(Cc3ccccc3Cl)c2=S)cc1	.	.	.	.	-	.
NC(=O)CC12CC3CC(C1)CC(CC(N)=O)(C3)C2	-	-	-	87	-	-
CCC1=NN2C(=N)/C(=C\c3ccc(SCc4ccco4)o3)C(=O)N=C2S1	-	?	-	-	-	-
COC(=O)c1ccc(-n2c(C)cc(C(=O)CCl)c2C)cc1	-	-	-	-	-	-
COc1cccc(NC2=C(NCCO)C(=O)c3ccccc3C2=O)c1	-	87.2	-	-	-	-
S=c1[nH]nc(C2CCCCC2)n1/N=C/c1cccs1	-	95.6	-	-	.	-
COc1ccc(-c2sc(NC(C)=O)nc2-c2ccccc2)cc1	-	-	-	-	-	-
Nc1ccc(-c2nc3ccc(C(=O)O)cc3s2)cc1	-	99	-	-	-	.
COC(=O)NCC(c1ccco1)N1CCN(c2ccc(F)cc2)CC1 (centres undefined)	-	92	-	-	-	-
S=C(Nc1ccc(Cl)cc1)c1nc2ccccc2[nH]1	-	.	-	96	-	-
CCN(CC)c1ccc(NC(=O)CCCCCN2C(=O)c3ccccc3C2=O)cc1	-	98.9	-	-	-	-
Cc1cc(C)c(NC(=O)CSc2nnc(CNC(=O)c3c(F)cccc3Cl)o2)c(C)c1	-	-	-	-	-	-
CCOC(=O)c1c(C)n(C)c2ccc(OC)c([N+](=O)[O-])c12	-	-	22	-	-	-
c1ccc2c(CCNc3ncnc4nc[nH]c34)c[nH]c2c1	-	98	-	-	-	-
CCc1ccc(-c2nc(CS(=O)CC(=O)NCc3cccnc3)c(C)o2)cc1 (centres undefined)	-	99	-	-	-	-
CCC(C)N(C(=O)COC(=O)/C=C/c1ccc(O)c(OC)c1)C1CCS(=O)(=O)C1 (centres undefined)	-	94	.	-	-	-
SMILES	ATG4B inh	ALR H2O2 inh	NALP1 yeast inh	Calb FLC	UCH37 DUB inh	NALP3 yeast inh
CCn1c(-c2csc3ccccc23)n[nH]c1=S	-	-	-	-	-	-
CC(=NNC(=O)c1ccoc1C)c1ccc(NC(=O)C2CCCC2)cc1	.	.	.	.	-	.
COc1ccc(C(=O)NN=C(C)CC(=O)Nc2ccccn2)cc1OC	.	.	.	.	-	.
CC(C)(C)n1cnc2cc(NCc3ccccc3O)ccc21	-	99	-	-	-	-
CNC(=S)N/N=C/c1ccc(-c2cccc(C(=O)O)c2)o1	-	-	.	-	.	-
Cn1c(-c2ccc(F)cc2)cnc1NCc1ccc(F)cc1	-	91	-	-	-	-
COc1ccccc1CNc1cc(C)ccc1C	-	83.0	-	-	-	-
COc1ccc(-c2cc(C3CCN(Cc4ccc([N+](=O)[O-])cc4)CC3)[nH]n2)cc1	-	-	-	-	-	-
COc1ccc(OC)c(C=NN(C)c2ccccc2)c1	.	.	.	.	-	.
O=C(COc1ccc([N+](=O)[O-])cc1)Nc1nc(-c2ccccn2)cs1	-	.	.	-	-	-
COc1cccc(NC(=O)c2oc3ccc(S(=O)(=O)N4CCOCC4)cc3c2C)c1	-	82	-	-	-	-
CCCN(CCC)Cc1c(C(=O)NN=Cc2ccc(Br)cc2)nnn1-c1nonc1N	.	.	.	.	-	.
CSc1ccc2[nH]c(=O)cc(C)c2c1	-	99.8	-	-	-	-
CCCCn1c(=O)[nH]c(=O)c2c1nc(-c1ccc(C)c([N+](=O)[O-])c1)n2CC	-	96	-	-	-	-

Screening data (PubChem BioAssay)
